The values below come from ChEMBL document CHEMBL1828506, “New fluorine-containing hydrazones active against MDR-tuberculosis” (Eur J Med Chem, 2011).

In brackets after ≈: the same amount, converted by molar mass. Some results are limits rather than exact numbers.

Assay [1] has as its system Mycobacterium kansasii. Nature of the assay: Antimycobacterial activity against Mycobacterium kansasii CNTC My 235/80 after 14 days. Type of assay: functional. As to conditions: CNTC My 235/80, 336 h.
Assay [2] relates to PBMC. The assay is described as follows: Cytotoxicity against human PBMC measured after overnight incubation by MTT assay. In kind it is cell-based. The procedure, abridged:
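Freshly prepared human PBMC in phenol-red-free RPMI-1640 with 10% FCS, 2 mM L-glutamine and gentamycin, 2.0 × 10⁵ cells per well. After 24 h at 37 °C, overnight compound exposure in serum-free medium. MTT for 4 h, formazan in DMSO, OD540 minus OD620. % cytotoxicity versus controls; IC50 from dose-response curves. Two independent experiments.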
Background: Tetrazolium dyes change colour on reduction, which living cells bring about.

Assay [3] has as its system Mycobacterium kansasii. The assay is described as follows: Antimycobacterial activity against Mycobacterium kansasii CNTC 6509/96 after 21 days. In kind it is functional. As to conditions: CNTC 6509/96, 504 h.
The subject of assay [4] is Mycobacterium kansasii. The assay is described as follows: Antimycobacterial activity against Mycobacterium kansasii CNTC 6509/96 after 14 days. In kind it is functional. As to conditions: CNTC 6509/96, 336 h.
Assay [5] has as its system HepG2. The assay is described as follows: Cytotoxicity against human HepG2 cells measured after overnight incubation by MTT assay. In kind it is cell-based. In short, it runs like this: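 HepG2 cells in phenol-red-free RPMI-1640 with 10% FCS, 2 mM L-glutamine and gentamycin, seeded at 5 × 10³ per well. After 24 h at 37 °C, cells were exposed overnight to compound in serum-free medium. MTT (2 mg/mL) for 4 h, formazan dissolved in DMSO, read as OD540 minus OD620. % cytotoxicity versus untreated controls; IC50 taken from dose-response curves. Two independent experiments, 4–8 parallel measurements.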

Assay [6] deals with Mycobacterium kansasii. Nature of the assay: Antimycobacterial activity against Mycobacterium kansasii CNTC 6509/96 after 7 days. As to conditions: CNTC 6509/96, 168 h. Type of assay: functional.
Assay [7] has as its system Mycobacterium avium. Nature of the assay: Antimycobacterial activity against Mycobacterium avium CNTC 330/88 after 14 days. In kind it is functional. As to conditions: CNTC 330/88, 336 h.
For assay [8], the system named is Mycobacterium kansasii. The assay is described as follows: Antimycobacterial activity against Mycobacterium kansasii CNTC My 235/80 after 7 days. In kind it is functional. As to conditions: CNTC My 235/80, 168 h.
Assay [9] relates to Mycobacterium kansasii. The assay is described as follows: Antimycobacterial activity against Mycobacterium kansasii CNTC My 235/80 after 21 days. Type of assay: functional. As to conditions: CNTC My 235/80, 504 h.
The subject of assay [10] is Mycobacterium avium. The assay is described as follows: Antimycobacterial activity against Mycobacterium avium CNTC 330/88 after 21 days. As to conditions: CNTC 330/88, 504 h. In kind it is functional.
For assay [11], the system named is Mycobacterium tuberculosis. The assay is described as follows: Antimycobacterial activity against Mycobacterium tuberculosis H37Rv ATCC 27294 after 28 days by colony forming unit determination. Type of assay: functional. As to conditions: H37Rv ATCC 27294, 672 h. The procedure, abridged: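 Compounds added to Sula liquid medium as DMSO solutions (DMSO at most 2%), incubated at 37 °C for 28 days. MIC is the lowest concentration giving visible growth inhibition. Activity was confirmed by CFU counts after subculture onto drug-free Löwenstein-Jensen solid medium.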

Assay [12] is described as follows: Selectivity index, ratio of IC50 for human HepG2 cells to MIC for Mycobacterium tuberculosis H37Rv ATCC 27294. Type of assay: functional.
The subject of assay [13] is SH-SY5Y. Nature of the assay: Cytotoxicity against human SH-SY5Y cells measured after overnight incubation by MTT assay. Type of assay: cell-based. In short, it runs like this:
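SH-SY5Y neuroblastoma cells in phenol-red-free DMEM with 10% FCS, 2 mM L-glutamine, gentamycin and 1% NEAA, 7.5 × 10³ per well. After 24 h at 37 °C, overnight compound exposure in serum-free medium. MTT readout (OD540 minus OD620) against untreated controls; IC50 from dose-response curves. Two independent experiments.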

Usually MIC stands for the least concentration at which growth counts as inhibited. By IC50 is commonly meant the point on the concentration scale where inhibition reaches its midpoint. A high value points to a need for much substance. Consider `O=C(N/N=C/NC(=O)c1cnccn1)c1cccc(F)c1`, for which the MIC is 250 µM (≈ 71.8 µg/mL) in assay [1]; above 500 µM in [3]; above 500 µM in [4]; 250 µM (≈ 71.8 µg/mL) in assay [6]; above 500 µM in [7]; 250 µM (≈ 71.8 µg/mL) in assay [8]. Moreover, the minimal inhibitory concentration (MIC) in [9] and in [10] was above 500 µM in each case. In addition, the figures for the 50% inhibitory concentration (IC50) in assay [2] and in assay [5] were above 305 µM and above 130 µM, respectively.
`O=C(N/N=C/NC(=O)c1cnccn1)c1ccc(C(F)(F)F)cc1`: the MIC in [1] is 250 µM (≈ 84.3 µg/mL); in assay [3], 500 µM (≈ 169 µg/mL); in [4], 500 µM (≈ 169 µg/mL); in assay [6], 250 µM (≈ 84.3 µg/mL); in [7], above 1000 µM; in assay [8], 250 µM (≈ 84.3 µg/mL). For the same molecule, the MIC is 250 µM (≈ 84.3 µg/mL) in assay [9] and above 1000 µM in assay [10]. In addition, the IC50 in [5] is above 624 µM.
Consider `O=C(N/N=C/N1CCN(c2cc3c(cc2F)c(=O)c(C(=O)O)cn3C2CC2)CC1)c1cccc(F)c1`, for which the MIC is 4 µM (≈ 1.98 µg/mL) in [1]; 1 µg/mL (≈ 2.02 µM) in assay [11]; 4 µM (≈ 1.98 µg/mL) in assay [3]; 4 µM (≈ 1.98 µg/mL) in assay [4]; 4 µM (≈ 1.98 µg/mL) in assay [6]; 125 µM (≈ 61.9 µg/mL) in [7]. Moreover, the MIC worked out at 4 µM (≈ 1.98 µg/mL) in assay [8], 8 µM (≈ 3.96 µg/mL) in [9] and 250 µM (≈ 124 µg/mL) in assay [10]. For the same molecule, the figures for the IC50 in assay [2] and in assay [5] were above 305 µM and above 812 µM, respectively. In addition, the “Selectivity Index” value in assay [12] amounted to 402.38.
As for `NNC(=O)c1ccncc1` [ISONIAZID], the MIC was above 250 µM in assay [1]; 0.01 µg/mL (≈ 0.0729 µM) in [11]; 4 µM (≈ 0.549 µg/mL) in assay [3]; 4 µM (≈ 0.549 µg/mL) in assay [4]; 2 µM (≈ 0.274 µg/mL) in [6]; above 250 µM in [7]. In addition, the results for the minimal inhibitory concentration (MIC) in [8], in assay [9] and in assay [10] were 250 µM (≈ 34.3 µg/mL), above 250 µM and above 250 µM, respectively. In addition, the IC50 in assay [2] is 4670 µM; in assay [5], above 1000 µM.
Take `CCn1cc(C(=O)O)c(=O)c2cc(F)c(N3CCN(/C=N/NC(=O)c4ccc(C(F)(F)F)cc4)CC3)cc21`: the MIC amounted to 4 µM (≈ 2.13 µg/mL) in [1]; 5 µg/mL (≈ 9.37 µM) in assay [11]; 8 µM (≈ 4.27 µg/mL) in assay [3]; 4 µM (≈ 2.13 µg/mL) in assay [4]; 2 µM (≈ 1.07 µg/mL) in assay [6]; 500 µM (≈ 267 µg/mL) in [7]. For the same molecule, the MIC in assay [8] was 2 µM (≈ 1.07 µg/mL); in [9], 8 µM (≈ 4.27 µg/mL); in [10] it was 500 µM (≈ 267 µg/mL). In addition, the IC50 in assay [2] was 262 µM; in assay [5], above 37.3 µM; in assay [13], 107 µM. Besides, in assay [12], the “Selectivity Index” value is on record as 3.98.
For `Nc1ccc(C(=O)O)c(O)c1` [AMINOSALICYLIC ACID], the MIC is 1000 µM (≈ 153 µg/mL) in [1]; 0.2 µg/mL (≈ 1.31 µM) in [11]; 500 µM (≈ 76.6 µg/mL) in [3]; 125 µM (≈ 19.1 µg/mL) in [4]; 32 µM (≈ 4.9 µg/mL) in assay [6]; 32 µM (≈ 4.9 µg/mL) in assay [7]. In addition, the results for the MIC in assay [8], in [9] and in [10] were 125 µM (≈ 19.1 µg/mL), above 1000 µM and 125 µM (≈ 19.1 µg/mL), respectively.
On to `O=C(O)c1cn(C2CC2)c2cc(N3CCNCC3)c(F)cc2c1=O` [CIPROFLOXACIN], for which the MIC in assay [1] was 2 µM (≈ 0.663 µg/mL); in assay [11] it was 0.5 µg/mL (≈ 1.51 µM); in assay [3] it was 2 µM (≈ 0.663 µg/mL); in assay [4] it was 1 µM (≈ 0.331 µg/mL); in [6] it was 1 µM (≈ 0.331 µg/mL); in assay [7], 62.5 µM (≈ 20.7 µg/mL). Besides, the values for the MIC in [8], in assay [9] and in assay [10] were 1 µM (≈ 0.331 µg/mL), 2 µM (≈ 0.663 µg/mL) and 62.5 µM (≈ 20.7 µg/mL), respectively. The IC50 in assay [2], in assay [5] and in [13] was above 500 µM throughout. The “Selectivity Index” value in [12] is given as 333.33.
Consider `O=C(N/N=C/N1CCN(c2cc3c(cc2F)c(=O)c(C(=O)O)cn3C2CC2)CC1)c1ccc(C(F)(F)F)cc1`, for which the MIC in assay [1] came to 2 µM (≈ 1.09 µg/mL); in [11], 1 µg/mL (≈ 1.83 µM); in assay [3], 2 µM (≈ 1.09 µg/mL); in assay [4] it was 1 µM (≈ 0.545 µg/mL); in assay [6], 1 µM (≈ 0.545 µg/mL); in assay [7], 32 µM (≈ 17.5 µg/mL). Moreover, the MIC in assay [8] turned out to be 2 µM (≈ 1.09 µg/mL); in [9], 4 µM (≈ 2.18 µg/mL); in [10] it was 62.5 µM (≈ 34.1 µg/mL). Moreover, the IC50 in [2] and in assay [5] was 347 µM in each case. In assay [12], the “Selectivity Index” value is recorded as 189.21.
